In ChEMBL document CHEMBL1240526, “Development of a new epidermal growth factor receptor positron emission tomography imaging agent based on the 3-cyanoquinoline core: synthesis and biological evaluation” (Bioorg Med Chem, 2010):

How the values were obtained:
[1] = Metabolic stability in mouse liver assessed as compound remaining at 3.7 MBq after 2 mins; assay type: ADME, tissue-based; conditions: read-out: Stability
Outline: (§1)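 Non-tumor-bearing mice received 3.7 MBq of the ¹⁸F tracer iv. Plasma and liver were collected at 2, 30 and 60 min and snap-frozen. Samples were extracted in ice-cold MeOH (liver homogenized), centrifuged at 4 °C, then dried, filtered and run on radio-HPLC. Parent fraction = parent peak over total chromatogram radioactivity; plasma extraction efficiency 83.5%. Mean of three studies per time point.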

[2] = Biodistribution in human A431 cell xenografted nu/nu BALB/c mouse full caecum at 3.7 MBq after 60 mins; assay type: ADME, organism-based, A-431; conditions: in vivo, 1 h
[3] = Biodistribution in human A431 cell xenografted nu/nu BALB/c mouse empty caecum at 3.7 MBq after 60 mins; assay type: ADME, organism-based, A-431; conditions: in vivo, 1 h
[4] = system: Kidney; assay: Biodistribution in human A431 cell xenografted nu/nu BALB/c mouse kidney at 3.7 MBq after 60 mins; assay type: ADME, organism-based, A-431; conditions: in vivo, 1 h
[5] = Biodistribution in human A431 cell xenografted nu/nu BALB/c mouse plasma at 3.7 MBq after 60 mins; assay type: ADME, organism-based, A-431; conditions: in vivo, 1 h
[6] = system: Jejunum; assay: Biodistribution in human A431 cell xenografted nu/nu BALB/c mouse empty jejunum at 3.7 MBq after 60 mins; assay type: ADME, organism-based, A-431; conditions: in vivo, 1 h
[7] = Metabolic stability in mouse plasma assessed as compound remaining at 3.7 MBq after 30 mins; assay type: ADME, cell-free; conditions: read-out: Stability; outline: as §1
[8] = Metabolic stability in mouse plasma assessed as compound remaining at 3.7 MBq after 60 mins; assay type: ADME, cell-free; conditions: read-out: Stability; outline: as §1
[9] = Metabolic stability in mouse liver assessed as compound remaining at 3.7 MBq after 30 mins; assay type: ADME, tissue-based; conditions: read-out: Stability; outline: as §1
[10] = system: Spleen; assay: Biodistribution in human A431 cell xenografted nu/nu BALB/c mouse spleen at 3.7 MBq after 60 mins; assay type: ADME, organism-based, A-431; conditions: in vivo, 1 h
[11] = Biodistribution in human A431 cell xenografted nu/nu BALB/c mouse gallbladder at 3.7 MBq after 60 mins; assay type: ADME, organism-based, Gall bladder, A-431; conditions: in vivo, 1 h
[12] = system: Bone; assay: Biodistribution in human A431 cell xenografted nu/nu BALB/c mouse bone at 3.7 MBq after 60 mins; assay type: ADME, organism-based, Bone element, A-431; conditions: in vivo, 1 h
[13] = system: Stomach; assay: Biodistribution in human A431 cell xenografted nu/nu BALB/c mouse full stomach at 3.7 MBq after 60 mins; assay type: ADME, organism-based, A-431; conditions: in vivo, 1 h
[14] = system: Duodenum; assay: Biodistribution in human A431 cell xenografted nu/nu BALB/c mouse empty duodenum at 3.7 MBq after 60 mins; assay type: ADME, organism-based, A-431; conditions: in vivo, 1 h
[15] = system: Colon; assay: Biodistribution in human A431 cell xenografted nu/nu BALB/c mouse empty colon at 3.7 MBq after 60 mins; assay type: ADME, organism-based, A-431; conditions: in vivo, 1 h
[16] = Biodistribution in human A431 cell xenografted nu/nu BALB/c mouse urine at 3.7 MBq after 60 mins; assay type: ADME, organism-based, A-431; conditions: in vivo, 1 h
[17] = Metabolic stability in mouse plasma assessed as compound remaining at 3.7 MBq after 2 mins; assay type: ADME, cell-free; conditions: read-out: Stability; outline: as §1
[18] = system: Lung; assay: Biodistribution in human A431 cell xenografted nu/nu BALB/c mouse lung at 3.7 MBq after 60 mins; assay type: ADME, organism-based, A-431; conditions: in vivo, 1 h
[19] = system: Colon; assay: Biodistribution in human A431 cell xenografted nu/nu BALB/c mouse full colon at 3.7 MBq after 60 mins; assay type: ADME, organism-based, A-431; conditions: in vivo, 1 h
[20] = system: Jejunum; assay: Biodistribution in human A431 cell xenografted nu/nu BALB/c mouse full jejunum at 3.7 MBq after 60 mins; assay type: ADME, organism-based, A-431; conditions: in vivo, 1 h
[21] = Biodistribution in human A431 cell xenografted nu/nu BALB/c mouse tumor at 3.7 MBq after 60 mins; assay type: ADME, organism-based, Neoplasm, A-431; conditions: in vivo, 1 h
[22] = system: Stomach; assay: Biodistribution in human A431 cell xenografted nu/nu BALB/c mouse empty stomach at 3.7 MBq after 60 mins; assay type: ADME, organism-based, A-431; conditions: in vivo, 1 h
[23] = Metabolic stability in mouse liver assessed as compound remaining at 3.7 MBq after 60 mins; assay type: ADME, tissue-based; conditions: read-out: Stability; outline: as §1
[24] = system: Brain; assay: Biodistribution in human A431 cell xenografted nu/nu BALB/c mouse brain at 3.7 MBq after 60 mins; assay type: ADME, organism-based, A-431; conditions: in vivo, 1 h
[25] = system: Muscle tissue; assay: Biodistribution in human A431 cell xenografted nu/nu BALB/c mouse muscle at 3.7 MBq after 60 mins; assay type: ADME, organism-based, A-431; conditions: in vivo, 1 h
[26] = Biodistribution in human A431 cell xenografted nu/nu BALB/c mouse liver at 3.7 MBq after 60 mins; assay type: ADME, organism-based, A-431; conditions: in vivo, 1 h
[27] = system: Blood; assay: Biodistribution in human A431 cell xenografted nu/nu BALB/c mouse blood at 3.7 MBq after 60 mins; assay type: ADME, organism-based, A-431; conditions: in vivo, 1 h
[28] = system: Duodenum; assay: Biodistribution in human A431 cell xenografted nu/nu BALB/c mouse full duodenum at 3.7 MBq after 60 mins; assay type: ADME, organism-based, A-431; conditions: in vivo, 1 h
[29] = system: Heart; assay: Biodistribution in human A431 cell xenografted nu/nu BALB/c mouse heart at 3.7 MBq after 60 mins; assay type: ADME, organism-based, A-431; conditions: in vivo, 1 h
[30] = molecular target: Epidermal growth factor receptor (Homo sapiens, UniProt P00533); assay: Inhibition of EGFR autophosphorylation in human A431 cells; assay type: cell-based, A-431
Chain of Epidermal growth factor receptor (P00533 whole entry): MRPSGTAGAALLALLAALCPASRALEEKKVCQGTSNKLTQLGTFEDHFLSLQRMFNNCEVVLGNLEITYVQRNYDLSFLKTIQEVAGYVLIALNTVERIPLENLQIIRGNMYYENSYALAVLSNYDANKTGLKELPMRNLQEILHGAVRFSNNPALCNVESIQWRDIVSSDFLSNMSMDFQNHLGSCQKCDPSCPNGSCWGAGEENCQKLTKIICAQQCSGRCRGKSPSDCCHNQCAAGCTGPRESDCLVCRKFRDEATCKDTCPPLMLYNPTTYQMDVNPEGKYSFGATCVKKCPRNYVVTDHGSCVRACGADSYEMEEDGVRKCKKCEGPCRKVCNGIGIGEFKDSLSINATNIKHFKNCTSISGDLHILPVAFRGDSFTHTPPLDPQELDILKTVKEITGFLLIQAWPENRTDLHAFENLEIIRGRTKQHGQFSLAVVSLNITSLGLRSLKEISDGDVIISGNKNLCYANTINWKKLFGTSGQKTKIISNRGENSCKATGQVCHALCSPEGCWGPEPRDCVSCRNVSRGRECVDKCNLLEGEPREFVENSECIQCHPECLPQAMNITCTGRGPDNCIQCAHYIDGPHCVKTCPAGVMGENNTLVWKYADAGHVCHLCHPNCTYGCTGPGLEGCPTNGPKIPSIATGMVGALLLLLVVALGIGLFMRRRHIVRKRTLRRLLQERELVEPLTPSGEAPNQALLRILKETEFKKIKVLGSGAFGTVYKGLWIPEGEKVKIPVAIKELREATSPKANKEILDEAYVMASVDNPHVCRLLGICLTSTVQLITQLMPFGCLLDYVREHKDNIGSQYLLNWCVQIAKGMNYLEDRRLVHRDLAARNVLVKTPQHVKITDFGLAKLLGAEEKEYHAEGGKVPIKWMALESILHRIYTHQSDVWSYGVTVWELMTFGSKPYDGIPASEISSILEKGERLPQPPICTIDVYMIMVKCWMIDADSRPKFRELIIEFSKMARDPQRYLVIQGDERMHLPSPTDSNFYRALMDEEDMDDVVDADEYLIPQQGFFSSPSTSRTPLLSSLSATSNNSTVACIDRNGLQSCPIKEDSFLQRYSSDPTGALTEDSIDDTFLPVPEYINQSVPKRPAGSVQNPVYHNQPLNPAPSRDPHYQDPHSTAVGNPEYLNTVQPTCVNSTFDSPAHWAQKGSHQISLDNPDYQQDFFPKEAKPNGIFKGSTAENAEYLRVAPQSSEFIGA

## CCOc1cc2ncc(C#N)c(Nc3ccc(F)c(Cl)c3)c2cc1NC(=O)/C=C/CNCc1cn(CCF)nn1
[1]
  remaining at 2 min: 95%
[2]
  Drug uptake: 0.161 % ID/g
[3]
  Drug uptake: 0.068 % ID/g
[4]
  Drug uptake: 0.711 % ID/g
[5]
  Drug uptake: 0.027 % ID/g
[6]
  Drug uptake: 0.344 % ID/g
[7]
  remaining at 0.5 h: 62.8%
[8]
  remaining at 1 h: 49.8%
[9]
  remaining at 0.5 h: 85.1%
[10]
  Drug uptake: 0.211 % ID/g
[11]
  Drug uptake: 8.561 % ID/g
[12]
  Drug uptake: 0.031 % ID/g
[13]
  Drug uptake: 1.341 % ID/g
[14]
  Drug uptake: 1.453 % ID/g
[15]
  Drug uptake: 0.197 % ID/g
[16]
  Drug uptake: 0.151 % ID/g
[17]
  remaining at 2 min: 98.9%
[18]
  Drug uptake: 0.138 % ID/g
[19]
  Drug uptake: 0.236 % ID/g
[20]
  Drug uptake: 0.489 % ID/g
[21]
  Drug uptake: 0.082 % ID/g
[22]
  Drug uptake: 0.215 % ID/g
[23]
  remaining at 1 h: 75.5%
[24]
  Drug uptake: 0.006 % ID/g
[25]
  Drug uptake: 0.018 % ID/g
[26]
  Drug uptake: 0.392 % ID/g
[27]
  Drug uptake: 0.022 % ID/g
[28]
  Drug uptake: 1.987 % ID/g
[29]
  Drug uptake: 0.041 % ID/g

## Nc1cc2ncnc(Nc3cccc(Br)c3)c2cc1N
[30]
  IC50: > 1 µM
